# Measurements: ChEMBL document CHEMBL4808215, “Discovery of Selective Small-Molecule Inhibitors for the ENL YEATS Domain” (J Med Chem, 2021)
# pIC50: −log10 of the molar value. The source made the active and inactive calls. The rule behind the calls is not given here.
# Columns and labels:
# Protein ENL = target: T1, Protein ENL (Homo sapiens, UniProt Q03111); assay: Inhibition of human His-ENL YEATS domain and biotinylated H3K9ac peptide interaction by AlphaScreen assay
# T1 sequence (Q03111 whole entry): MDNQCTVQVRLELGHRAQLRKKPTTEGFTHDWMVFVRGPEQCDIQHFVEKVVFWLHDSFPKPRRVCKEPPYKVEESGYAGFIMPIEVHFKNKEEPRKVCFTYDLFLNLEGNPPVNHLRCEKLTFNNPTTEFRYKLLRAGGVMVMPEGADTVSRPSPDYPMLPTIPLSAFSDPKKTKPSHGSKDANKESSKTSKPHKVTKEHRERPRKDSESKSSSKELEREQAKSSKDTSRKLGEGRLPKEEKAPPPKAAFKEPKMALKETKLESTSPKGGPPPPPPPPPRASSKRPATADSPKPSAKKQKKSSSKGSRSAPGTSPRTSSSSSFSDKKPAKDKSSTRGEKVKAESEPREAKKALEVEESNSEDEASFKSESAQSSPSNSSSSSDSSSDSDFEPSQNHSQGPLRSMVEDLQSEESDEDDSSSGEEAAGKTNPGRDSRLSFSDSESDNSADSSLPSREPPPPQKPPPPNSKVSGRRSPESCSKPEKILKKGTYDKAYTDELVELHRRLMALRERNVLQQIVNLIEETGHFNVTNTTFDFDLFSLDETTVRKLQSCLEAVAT
# Protein AF-9 = target: T2, Protein AF-9 (Homo sapiens, UniProt P42568); assay: Inhibition of human His-AF9 YEATS domain and biotinylated H3K9ac peptide interaction by AlphaScreen assay
# T2 sequence (P42568 whole entry): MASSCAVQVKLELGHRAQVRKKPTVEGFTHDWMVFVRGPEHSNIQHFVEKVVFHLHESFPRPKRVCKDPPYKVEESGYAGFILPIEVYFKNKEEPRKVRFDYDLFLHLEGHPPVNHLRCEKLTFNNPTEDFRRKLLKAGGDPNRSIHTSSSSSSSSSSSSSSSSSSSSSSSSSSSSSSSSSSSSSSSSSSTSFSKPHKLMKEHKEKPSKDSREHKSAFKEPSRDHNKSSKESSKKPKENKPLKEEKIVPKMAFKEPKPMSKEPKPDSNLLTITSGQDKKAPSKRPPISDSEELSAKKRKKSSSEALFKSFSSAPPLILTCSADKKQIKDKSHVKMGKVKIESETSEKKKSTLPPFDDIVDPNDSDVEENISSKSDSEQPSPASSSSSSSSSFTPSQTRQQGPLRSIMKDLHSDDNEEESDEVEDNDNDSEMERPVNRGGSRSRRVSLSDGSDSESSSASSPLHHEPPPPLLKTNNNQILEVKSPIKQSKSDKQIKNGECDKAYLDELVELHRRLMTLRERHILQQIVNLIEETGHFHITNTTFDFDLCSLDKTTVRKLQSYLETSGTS
# [1] = target: T3, YEATS domain-containing protein 4 (Homo sapiens, UniProt O95619); assay: Inhibition of human His-GAS41 YEATS domain and biotinylated H3K27ac peptide interaction by AlphaScreen assay
# T3 sequence (O95619 whole entry, the tested form may be a part): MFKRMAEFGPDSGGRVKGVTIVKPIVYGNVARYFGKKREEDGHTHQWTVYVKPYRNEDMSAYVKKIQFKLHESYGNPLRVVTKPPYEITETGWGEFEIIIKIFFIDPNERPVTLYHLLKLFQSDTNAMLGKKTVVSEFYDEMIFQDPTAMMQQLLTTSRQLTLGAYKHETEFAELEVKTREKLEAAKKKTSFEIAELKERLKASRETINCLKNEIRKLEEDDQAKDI
# Procedure, shortened: (§1)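 His-tagged YEATS domains were expressed in E. coli Rosetta-2 (DE3) pLysS and purified on Ni-NTA. Partners were biotinylated peptide on streptavidin donor and Ni2+-chelate acceptor beads: AF9 30 nM with H3K9ac, GAS41 100 nM with H3K27ac, YEATS2 100 nM with H3K27cr. Peptides at 30 nM, buffer 50 mM HEPES pH 7.4, 100 mM NaCl, 0.1% BSA, 0.05% CHAPS. Thirteen-point 3-fold series from 54 μM to 0.1 nM, 4–6 replicates, signal normalised to no-compound control, four-parameter fit.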
# [2] = target: T4, YEATS domain-containing protein 2 (Homo sapiens, UniProt Q9ULM3); assay: Inhibition of human His-YEATS2 YEATS domain and biotinylated […] peptide interaction by AlphaScreen assay; procedure, shortened: as §1
# T4 sequence (Q9ULM3 whole entry): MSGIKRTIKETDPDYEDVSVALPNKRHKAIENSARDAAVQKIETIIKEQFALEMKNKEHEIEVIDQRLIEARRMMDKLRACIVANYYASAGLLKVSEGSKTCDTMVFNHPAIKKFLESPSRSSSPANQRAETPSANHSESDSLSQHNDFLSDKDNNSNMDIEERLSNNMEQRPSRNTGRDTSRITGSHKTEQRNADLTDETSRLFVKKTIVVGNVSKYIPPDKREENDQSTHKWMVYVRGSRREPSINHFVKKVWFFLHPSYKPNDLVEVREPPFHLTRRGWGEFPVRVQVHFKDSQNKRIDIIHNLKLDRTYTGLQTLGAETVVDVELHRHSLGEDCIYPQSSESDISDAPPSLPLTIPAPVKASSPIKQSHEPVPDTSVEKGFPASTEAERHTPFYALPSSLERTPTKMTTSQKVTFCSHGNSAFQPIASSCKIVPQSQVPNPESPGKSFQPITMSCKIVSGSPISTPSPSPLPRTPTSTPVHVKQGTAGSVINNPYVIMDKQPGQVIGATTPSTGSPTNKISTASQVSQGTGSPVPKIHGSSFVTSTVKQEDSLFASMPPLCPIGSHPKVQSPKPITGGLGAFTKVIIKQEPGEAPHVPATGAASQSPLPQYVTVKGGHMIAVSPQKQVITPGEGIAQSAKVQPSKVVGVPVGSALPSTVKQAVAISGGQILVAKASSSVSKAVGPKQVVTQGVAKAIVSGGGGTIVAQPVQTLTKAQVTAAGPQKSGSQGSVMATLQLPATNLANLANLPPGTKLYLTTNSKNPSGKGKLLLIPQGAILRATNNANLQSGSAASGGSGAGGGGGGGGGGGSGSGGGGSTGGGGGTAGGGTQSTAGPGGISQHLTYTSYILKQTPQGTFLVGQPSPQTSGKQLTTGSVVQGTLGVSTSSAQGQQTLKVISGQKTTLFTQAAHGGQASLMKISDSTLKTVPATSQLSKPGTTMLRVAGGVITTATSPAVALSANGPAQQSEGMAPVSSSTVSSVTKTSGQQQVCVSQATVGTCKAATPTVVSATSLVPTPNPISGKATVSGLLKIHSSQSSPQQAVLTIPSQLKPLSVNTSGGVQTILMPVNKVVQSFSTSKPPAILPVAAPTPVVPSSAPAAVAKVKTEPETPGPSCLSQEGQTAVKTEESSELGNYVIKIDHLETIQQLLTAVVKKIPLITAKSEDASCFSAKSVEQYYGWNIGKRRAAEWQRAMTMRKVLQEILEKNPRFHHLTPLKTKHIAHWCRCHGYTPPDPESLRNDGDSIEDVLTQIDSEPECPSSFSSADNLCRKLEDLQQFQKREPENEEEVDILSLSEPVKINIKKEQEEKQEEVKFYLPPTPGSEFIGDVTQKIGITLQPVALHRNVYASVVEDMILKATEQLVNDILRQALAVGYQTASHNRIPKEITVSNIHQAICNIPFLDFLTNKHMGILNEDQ
# [3] = target: T5, Protein ENL (Homo sapiens) (UniProt Q03111); assay: Inhibition of human His-ENL YEATS domain and biotinylated H3K9ac peptide interaction at 5 uM by AlphaScreen assay
# T5 sequence (whole entry): T1 sequence (Q03111 whole entry)
# [4] = target: T6, Protein AF-9 (Homo sapiens) (UniProt P42568); assay: Inhibition of human His-AF9 YEATS domain and biotinylated H3K9ac peptide interaction at 20 uM by AlphaScreen assay
# T6 sequence (whole entry): T2 sequence (P42568 whole entry)
# [5] = target: T3, YEATS domain-containing protein 4; assay: Inhibition of human His-GAS41 YEATS domain and biotinylated H3K27ac peptide interaction at 20 uM by AlphaScreen assay
# [6] = target: T7, YEATS domain-containing protein 2 (Homo sapiens) (UniProt Q9ULM3); assay: Inhibition of human His-YEATS2 YEATS domain and biotinylated […] peptide interaction at 20 uM by AlphaScreen assay
# T7 sequence (whole entry): T4 sequence (Q9ULM3 whole entry)
# Homo sapiens = species on record: Homo sapiens; assay: Selectivity ratio of IC50 for human His-AF9 YEATS domain to IC50 for human His-ENL YEATS domain
# U2OS = assay: Growth inhibition of ENL-independent human U2OS cells at 50 uM incubated for 3 days by CellTiter-Glo luminescent cell viability assay relative to control; assay type: functional, cell-based; details: time 3.0 day
# Procedure, shortened: (§2)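 MOLM13 and MV4;11 were grown in RPMI-1640 + 10% FBS, U2OS in DMEM + 10% FBS. Treatment with DMSO or compound for 3 days. Viability read by CellTiter-Glo luminescence and expressed as % of DMSO-treated cells. Mean ± SEM, n = 3.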
# MOLM-13 [7] = assay: Growth inhibition of human MOLM13 cells at 5 uM incubated for 3 days by CellTiter-Glo luminescent cell viability assay relative to control; assay type: functional; details: MOLM-13, 72 h, time 3 day, read-out: GI; procedure, shortened: as §2
# MOLM-13 [8] = assay: Growth inhibition of human MOLM13 cells at 10 uM incubated for 3 days by CellTiter-Glo luminescent cell viability assay relative to control; assay type: functional; details: MOLM-13, 72 h, time 3 day, read-out: GI; procedure, shortened: as §2
# MV4-11 = assay: Growth inhibition of human MV4-11 cells at 2.5 to 50 uM incubated for 3 days by CellTiter-Glo luminescent cell viability assay relative to control; assay type: functional, cell-based; details: dose 2.5-50 µM, time 3.0 day; procedure, shortened: as §2
# [9] = target: T5, Protein ENL (Homo sapiens); assay: Stabilization of ENL in human MV4-11 cells assessed as inhibition of high temperature-induced ENL protein degradation at 20 uM incubated for 5 hrs by cellular thermal shift assay; assay type: cell-based
# Procedure, shortened: (§3)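 Cells (MOLM13, MV4;11 or HeLa) were treated with 20 μM compound or DMSO for 5 h, washed with PBS and resuspended in PBS with protease inhibitors, about 3 million cells per aliquot. Aliquots were heated 3 min at the indicated temperatures, then held 2 min at room temperature. Lysis was by NP40/glycerol/DTT buffer and three freeze-thaw cycles, followed by a 13,000 rpm spin at 4 °C. Soluble ENL, GAS41 or AF9 in supernatants was measured by western blot with β-actin loading control.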
# [10] = target: T5, Protein ENL (Homo sapiens); assay: Stabilization of ENL in human MOLM13 cells assessed as inhibition of high temperature-induced ENL protein degradation at 20 uM incubated for 5 hrs by cellular thermal shift assay; assay type: cell-based; details: MOLM-13; procedure, shortened: as §3
# [11] = target: T5, Protein ENL (Homo sapiens); assay: Stabilization of ENL in human HeLa cells assessed as inhibition of high temperature-induced ENL protein degradation at 20 uM incubated for 5 hrs by cellular thermal shift assay; assay type: cell-based; procedure, shortened: as §3
# [12] = target: T6, Protein AF-9 (Homo sapiens); assay: Stabilization of AF9 in human HeLa cells assessed as inhibition of high temperature-induced AF9 protein degradation at 20 uM incubated for 5 hrs by cellular thermal shift assay; assay type: cell-based; procedure, shortened: as §3
# MOLM-13 [13] = assay: Growth inhibition of human MOLM-13 cells incubated for 6 days by CellTiter-Glo luminescent cell viability assay; details: MOLM-13, 144 h
# MOLM-13 [14] = assay: Growth inhibition of human MOLM13 cells incubated for 6 days in presence of JQ1 by CellTiter-Glo luminescent cell viability assay; details: MOLM-13, 144 h
# [15] = target: YEATS domain-containing protein 4 (GAS41) (Homo sapiens) (UniProt O95619); assay: Stabilization of GAS41 in human MV4-11 cells assessed as inhibition of high temperature-induced GAS41 protein degradation at 20 uM incubated for 5 hrs by cellular thermal shift assay
# Chain of YEATS domain-containing protein 4 (GAS41) (Homo sapiens) (O95619 whole entry, looked up, the tested form may be a part): as the sequence (O95619 whole entry, the tested form may be a part) above
# [16] = target: YEATS domain-containing protein 4 (GAS41) (Homo sapiens) (UniProt O95619); assay: Stabilization of GAS41 in human MOLM13 cells assessed as inhibition of high temperature-induced GAS41 protein degradation at 20 uM incubated for 5 hrs by cellular thermal shift assay; details: MOLM-13
pIC50 (Protein ENL),pIC50 (Protein AF-9),pIC50 [1],pIC50 [2],inhibition [4],inhibition [5],inhibition [6],SMILES,also measured
6.64,5.73,< 4.27,< 4.27,Active,Active,Active,CSc1ccc(CNC(=O)c2ccc3nncn3c2)cc1,inhibition [3]: Active; Ratio (Homo sapiens): 4
6.58,,,,,,,CC(C)C1CCN1Cc1ccc(CNC(=O)c2ccc3nncn3c2)cc1 (stereo not given),
,6.14,< 4.27,< 4.27,Active,Active,Active,O=C(NCc1ccc(CNc2ncc(F)cn2)cc1)c1ccc2nncn2c1,
< 5.30,,,,,,,O=C(NCc1ccc(CN2CCC2)cc1)c1ccn2cnnc2c1,
6.05,,,,,,,O=C(NCc1ccc(CN2CCOCC2)cc1)c1ccc2nncn2c1,
6.58,,,,,,,CC(C)(C)C1CCN1Cc1ccc(CNC(=O)c2ccc3nncn3c2)cc1 (stereo not given),
,,< 4.27,4.73,Active,Active,Active,O=C(NCc1ccc(CN2CCC2)cc1)c1ccc2nncn2c1,
6.20,,,,,,,O=C(NCc1ccc(CN2CCCCC2)cc1)c1ccc2nncn2c1,
6.21,5.31,< 4.27,< 4.27,Active,Active,Active,CN(C)Cc1ccc(CNC(=O)c2ccc3nncn3c2)cc1,growth inhibition (GI) (U2OS): inactive; inhibition [3]: Active; inhibition of growth at 5 µM (MOLM-13 [7]): 40%; inhibition of growth at 10 µM (MOLM-13 [8]): 80%; growth inhibition (GI) (MV4-11): Active; Activity [9]: Active; Activity [10]: Active; Activity [11]: Active; Activity [12]: inactive; GI50 (MOLM-13 [13]): 3.64 µM; GI50 (MOLM-13 [14]): 1.34 µM; Activity [15]: inactive; Activity [16]: inactive
